Assay results taken from ChEMBL document CHEMBL1122986, “Aldosterone antagonists. 1. Synthesis and activities of 6 beta,7 beta:15 beta,16 beta-dimethylene steroidal spirolactones” (J Med Chem, 1985).
Calls of active or inactive are those of the source. No cut-off for these calls is given here.

How the values were obtained:
[1] = molecular target: T1, Androgen receptor (Rattus norvegicus) (UniProt P15207); test: Binding affinity for rat androgen receptor compared to dihydrotestosterone; No affinity
T1 sequence (whole entry): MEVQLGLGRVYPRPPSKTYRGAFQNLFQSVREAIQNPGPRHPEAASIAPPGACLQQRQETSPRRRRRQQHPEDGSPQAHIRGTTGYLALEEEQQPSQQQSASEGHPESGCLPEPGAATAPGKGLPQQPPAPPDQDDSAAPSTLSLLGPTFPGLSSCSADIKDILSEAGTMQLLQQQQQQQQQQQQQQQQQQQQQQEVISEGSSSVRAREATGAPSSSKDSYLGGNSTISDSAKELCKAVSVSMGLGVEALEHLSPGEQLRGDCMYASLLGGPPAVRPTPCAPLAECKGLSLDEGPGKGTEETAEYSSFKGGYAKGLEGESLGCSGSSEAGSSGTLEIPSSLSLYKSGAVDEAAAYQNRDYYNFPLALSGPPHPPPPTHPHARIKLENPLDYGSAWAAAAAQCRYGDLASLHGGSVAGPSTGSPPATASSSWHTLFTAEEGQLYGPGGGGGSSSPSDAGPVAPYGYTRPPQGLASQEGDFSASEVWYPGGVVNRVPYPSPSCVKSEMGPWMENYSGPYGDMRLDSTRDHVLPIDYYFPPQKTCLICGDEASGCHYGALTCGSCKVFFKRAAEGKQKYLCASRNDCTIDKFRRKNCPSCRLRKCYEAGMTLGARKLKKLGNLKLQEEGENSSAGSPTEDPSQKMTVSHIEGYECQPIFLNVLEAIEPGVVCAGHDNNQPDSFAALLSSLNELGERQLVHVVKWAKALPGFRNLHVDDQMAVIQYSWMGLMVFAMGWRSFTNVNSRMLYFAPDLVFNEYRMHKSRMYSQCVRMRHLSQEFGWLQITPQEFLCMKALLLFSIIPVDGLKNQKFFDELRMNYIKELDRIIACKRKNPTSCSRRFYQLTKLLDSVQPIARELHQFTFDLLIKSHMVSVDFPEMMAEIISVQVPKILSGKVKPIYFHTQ

[2] = molecular target: T2, Progesterone receptor (Oryctolagus cuniculus) (UniProt P06186); test: Binding affinity for rat progesterone receptor compared to progesterone
T2 sequence (whole entry): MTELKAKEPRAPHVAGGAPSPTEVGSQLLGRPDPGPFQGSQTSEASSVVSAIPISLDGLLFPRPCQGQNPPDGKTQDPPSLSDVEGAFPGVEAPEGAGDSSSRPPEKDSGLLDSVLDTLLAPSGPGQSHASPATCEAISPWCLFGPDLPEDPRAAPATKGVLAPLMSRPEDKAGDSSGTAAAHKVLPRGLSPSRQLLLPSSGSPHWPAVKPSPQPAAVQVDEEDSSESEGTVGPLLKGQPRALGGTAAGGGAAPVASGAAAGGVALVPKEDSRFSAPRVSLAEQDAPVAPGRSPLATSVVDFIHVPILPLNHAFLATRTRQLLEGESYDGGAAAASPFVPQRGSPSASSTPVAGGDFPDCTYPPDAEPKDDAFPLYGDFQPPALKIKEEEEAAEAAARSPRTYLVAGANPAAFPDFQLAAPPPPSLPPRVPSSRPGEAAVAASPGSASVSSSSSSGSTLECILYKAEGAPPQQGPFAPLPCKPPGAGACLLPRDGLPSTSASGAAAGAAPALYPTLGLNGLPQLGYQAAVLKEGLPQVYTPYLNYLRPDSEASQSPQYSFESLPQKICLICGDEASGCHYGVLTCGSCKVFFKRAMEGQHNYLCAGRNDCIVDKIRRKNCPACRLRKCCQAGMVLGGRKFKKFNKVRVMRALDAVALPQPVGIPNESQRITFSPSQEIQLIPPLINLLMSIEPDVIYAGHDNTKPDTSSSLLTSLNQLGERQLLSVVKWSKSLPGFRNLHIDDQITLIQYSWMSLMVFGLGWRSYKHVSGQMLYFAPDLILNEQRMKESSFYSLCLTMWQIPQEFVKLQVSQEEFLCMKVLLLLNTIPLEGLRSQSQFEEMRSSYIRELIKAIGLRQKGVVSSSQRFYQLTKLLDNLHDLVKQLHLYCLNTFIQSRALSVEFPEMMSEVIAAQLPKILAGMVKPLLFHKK

[3] = molecular target: T3, Mineralocorticoid receptor (Rattus norvegicus) (UniProt P22199); test: Relative potency as antialdosterone activity compared to spironolactone 1 hr after oral administration; type: functional, organism-based
T3 sequence (whole entry): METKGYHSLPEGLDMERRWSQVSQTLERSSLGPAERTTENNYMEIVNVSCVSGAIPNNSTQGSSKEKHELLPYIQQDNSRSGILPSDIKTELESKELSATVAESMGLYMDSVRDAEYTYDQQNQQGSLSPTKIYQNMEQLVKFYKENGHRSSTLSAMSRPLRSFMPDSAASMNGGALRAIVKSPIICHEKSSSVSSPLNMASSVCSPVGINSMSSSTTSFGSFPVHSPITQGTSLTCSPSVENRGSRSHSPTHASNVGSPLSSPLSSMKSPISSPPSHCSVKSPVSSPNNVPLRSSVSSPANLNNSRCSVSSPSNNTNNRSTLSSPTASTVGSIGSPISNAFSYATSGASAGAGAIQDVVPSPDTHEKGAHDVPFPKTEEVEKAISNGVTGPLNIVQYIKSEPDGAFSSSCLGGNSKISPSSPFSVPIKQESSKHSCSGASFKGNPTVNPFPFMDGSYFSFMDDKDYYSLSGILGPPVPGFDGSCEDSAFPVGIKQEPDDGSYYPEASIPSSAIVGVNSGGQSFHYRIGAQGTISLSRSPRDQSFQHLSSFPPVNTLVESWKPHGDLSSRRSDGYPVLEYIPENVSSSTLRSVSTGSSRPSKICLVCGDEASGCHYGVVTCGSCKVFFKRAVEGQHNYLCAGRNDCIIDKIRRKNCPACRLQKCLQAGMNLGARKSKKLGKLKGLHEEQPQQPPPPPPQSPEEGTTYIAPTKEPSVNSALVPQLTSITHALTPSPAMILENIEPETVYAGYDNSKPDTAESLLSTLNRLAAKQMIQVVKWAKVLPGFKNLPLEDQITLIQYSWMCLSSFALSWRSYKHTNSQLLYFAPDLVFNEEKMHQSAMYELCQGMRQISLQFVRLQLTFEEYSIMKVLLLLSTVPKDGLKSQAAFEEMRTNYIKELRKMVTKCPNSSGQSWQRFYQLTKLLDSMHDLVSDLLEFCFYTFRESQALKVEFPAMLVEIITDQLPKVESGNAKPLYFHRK
Procedure, shortened: (§1)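 Adrenalectomized Wistar rats (140–160 g) were maintained on fluocortolone caproate 1 mg/kg on the day of surgery and fluocortolone 10 mg/kg sc one day before testing. Rats were infused with saline-glucose (0.05% NaCl, 5% glucose) containing aldosterone 50 μg/L at 3 mL/h. Compounds were given orally 1 h before infusion at 6.7, 13.4 and 26.8 mg/kg. Hourly urine Na and K were measured by flame photometry over 10–15 h.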

[4] = molecular target: T2, Progesterone receptor (Oryctolagus cuniculus); test: Progestational activity in rabbit at 0.3 mg/kg oral dose; type: functional, organism-based; set-up: dose 0.3 mg/kg
Procedure, shortened: (§2)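 Clauberg test in rabbits after oral administration, run by literature procedures. Doses are listed […], and the read-out is the McPhail index.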

[5] = molecular target: T2, Progesterone receptor (Oryctolagus cuniculus); test: Progestational activity in rabbit at 1.0 mg/kg oral dose; type: functional, organism-based; set-up: dose 1 mg/kg; procedure, shortened: as §2
[6] = molecular target: T2, Progesterone receptor (Oryctolagus cuniculus); test: Progestational activity in rabbit at 3.0 mg/kg oral dose; type: functional, organism-based; set-up: dose 3 mg/kg; procedure, shortened: as §2
[7] = molecular target: T1, Androgen receptor (Rattus norvegicus)
[8] = molecular target: T3, Mineralocorticoid receptor (Rattus norvegicus); test: Relative potency as antialdosterone activity compared to spironolactone 1 hr after oral administration; No activity; type: functional, organism-based; procedure, shortened: as §1
[9] = molecular target: T3, Mineralocorticoid receptor (Rattus norvegicus); test: Relative potency as antialdosterone activity compared to spironolactone 1 hr after oral administration; NA denotes no activity; type: functional, organism-based; procedure, shortened: as §1
[10] = molecular target: T2, Progesterone receptor (Oryctolagus cuniculus); test: Progestational activity in rabbit at 30.0 mg/kg oral dose; type: functional, organism-based; set-up: dose 30 mg/kg; procedure, shortened: as §2
[11] = molecular target: T2, Progesterone receptor (Oryctolagus cuniculus); test: Binding affinity for rat progesterone receptor compared to progesterone; No affinity

| Compound | Competition factor [1] | Competition factor [2] | MRP [3] | MRP [8] | other results |
| --- | --- | --- | --- | --- | --- |
| CC12C(=CC(=O)CC1O)C1CC1C1C2CCC2(C)C1C1CC1[C@@]21CCC(=O)O1 (some centres undefined) | inactive | 19 | 45 | – | – |
| C[C@]12CCC(=O)C=C1[C@@H]1C[C@@H]1[C@H]1[C@@H]3[C@@H]4C[C@@H]4[C@@]4(CCC(=O)O4)[C@@]3(C)CC[C@@H]12 | – | 2.7 | 685 | – | – |
| CC12C=CC(=O)C=C1C1CC1C1C2CCC2(C)C1C1CC1[C@@]21CCC(=O)O1 (some centres undefined) | – | 6.5 | 745 | – | McPhail index [4]: 1; McPhail index [5]: 2.2; McPhail index [6]: 2.7; Competition factor [7]: 150 |
| CC12CCC(=O)C=C1C1CC1C1C2[C@H](O)CC2(C)C1C1CC1[C@@]21CCC(=O)O1 (some centres undefined) | inactive | 195 | – | inactive | – |
| CC12C(=CC(=O)C[C@@H]1C#N)C1CC1C1C2CCC2(C)C1C1CC1[C@@]21CCC(=O)O1 (some centres undefined) | – | – | – | – | MRP [9]: inactive |
| CC12C(=CC(=O)C[C@@H]1S)C1CC1C1C2CCC2(C)C1C1CC1[C@@]21CCC(=O)O1 (some centres undefined) | – | 5.8 | > 100 | – | McPhail index [10]: 3.5; Competition factor [7]: 63 |
| C[C@H]1CC(=O)C=C2C3CC3C3C(CCC4(C)C3C3CC3[C@@]43CCC(=O)O3)C21C (some centres undefined) | – | – | 100 | – | Competition factor [7]: 70 |
| CC12C=C(Cl)C(=O)C=C1C1CC1C1C2CCC2(C)C1C1CC1[C@@]21CCC(=O)O1 (some centres undefined) | – | 33 | – | inactive | – |
| CC(=O)S[C@H]1CC(=O)C=C2C3CC3C3C(CCC4(C)C3C3CC3[C@@]43CCC(=O)O3)C21C (some centres undefined) | – | – | 100 | – | Competition factor [11]: inactive |

Second part, led by results:

| Competition factor [1] | Competition factor [2] | MRP [3] | MRP [8] | Compound | other results |
| --- | --- | --- | --- | --- | --- |
| inactive | 105 | < 100 | – | C[C@@H]1CC2(C)C(=CC1=O)C1CC1C1C2CCC2(C)C1C1CC1[C@@]21CCC(=O)O1 (some centres undefined) | – |
| – | 21 | 100 | – | CC(=O)S[C@@H]1CC2=CC(=O)CC[C@]2(C)[C@H]2CC[C@@]3(C)[C@@H](CC[C@@]34CCC(=O)O4)[C@H]12 | – |
| – | – | – | inactive | CC12CCC(=O)C(Cl)=C1C1CC1C1C2CCC2(C)C1C1CC1[C@@]21CCC(=O)O1 (some centres undefined) | – |
| inactive | 18 | – | inactive | C=C1CC2(C)C(=CC1=O)C1CC1C1C2CCC2(C)C1C1CC1[C@@]21CCC(=O)O1 (some centres undefined) | – |
| – | 35 | – | inactive | CC1=CC2(C)C(=CC1=O)C1CC1C1C2CCC2(C)C1C1CC1[C@@]21CCC(=O)O1 (some centres undefined) | – |
| – | 2.1 | 520 | – | CC12C(=CC(=O)[C@@H]3C[C@@H]31)C1CC1C1C2CCC2(C)C1C1CC1[C@@]21CCC(=O)O1 (some centres undefined) | Competition factor [7]: 25 |
| inactive | – | 240 | – | CS[C@H]1CC(=O)C=C2C3CC3C3C(CCC4(C)C3C3CC3[C@@]43CCC(=O)O3)C21C (some centres undefined) | Competition factor [11]: inactive; McPhail index [10]: 3.8 |
| inactive | 30 | 100 | – | C[C@H]1CC2(C)C(=CC1=O)C1CC1C1C2CCC2(C)C1C1CC1[C@@]21CCC(=O)O1 (some centres undefined) | – |
| inactive | 25 | – | inactive | CC12CCC(=O)C=C1C1CC1C1C2CC(O)C2(C)C1C1CC1[C@@]21CCC(=O)O1 (some centres undefined) | – |
